Measured values from ChEMBL document CHEMBL5543089, “Discovery of a novel, highly potent EZH2 PROTAC degrader for targeting non-canonical oncogenic functions of EZH2” (Eur J Med Chem, 2024).
pIC50: −log10 of the molar value. Calls of active or inactive are those of the source. The calls are words filed in the database; no cut-off is given here.

Experiments:
[1] = molecular target: Histone-lysine N-methyltransferase EZH2 (Homo sapiens) (UniProt Q15910); test: Inhibition of human EZH2 assessed as methyltransferase activity using Core Histone as substrate at 10 uM by radioisotope based MT HotSpot assay relative to control
In short: (§1)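 Radioisotope-based methyltransferase assay (MT HotSpot) run by a contract lab. Compound was tested at 10 μM against a panel of 20 methyltransferases, in duplicate. Values are means ± SD of two replicates.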

[2] = molecular target: T1, von Hippel-Lindau disease tumor suppressor/Histone-lysine N-methyltransferase EZH2 (Homo sapiens, UniProt Q15910+P40337); test: PROTAC activity at VHL/EZH2 degradation in MLLr AML cell line human EOL1 cells assessed as protein degradation at 0.5 uM measured after 24 hrs in presence of 5 uM EPZ-6438 by Western blot analysis; format: cell-based
In short: (§2)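 EOL-1 cells were pre-treated for 2 h with MLN4924 (0.05 μM), EPZ-6438 (5 μM) or VHL-1 (5 μM), then given 0.5 μM degrader for 24 h. EZH2 was assessed by Western blot against β-actin. Blots are representative of two biological experiments.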
Target sequence in this assay (P40337 whole entry, looked up): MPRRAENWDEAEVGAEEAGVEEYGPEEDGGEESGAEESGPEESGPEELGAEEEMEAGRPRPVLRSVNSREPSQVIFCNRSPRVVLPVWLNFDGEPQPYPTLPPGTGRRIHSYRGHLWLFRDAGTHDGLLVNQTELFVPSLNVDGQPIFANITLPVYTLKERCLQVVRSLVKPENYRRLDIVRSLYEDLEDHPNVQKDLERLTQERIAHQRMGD
Target sequence in this assay (Q15910 whole entry, looked up): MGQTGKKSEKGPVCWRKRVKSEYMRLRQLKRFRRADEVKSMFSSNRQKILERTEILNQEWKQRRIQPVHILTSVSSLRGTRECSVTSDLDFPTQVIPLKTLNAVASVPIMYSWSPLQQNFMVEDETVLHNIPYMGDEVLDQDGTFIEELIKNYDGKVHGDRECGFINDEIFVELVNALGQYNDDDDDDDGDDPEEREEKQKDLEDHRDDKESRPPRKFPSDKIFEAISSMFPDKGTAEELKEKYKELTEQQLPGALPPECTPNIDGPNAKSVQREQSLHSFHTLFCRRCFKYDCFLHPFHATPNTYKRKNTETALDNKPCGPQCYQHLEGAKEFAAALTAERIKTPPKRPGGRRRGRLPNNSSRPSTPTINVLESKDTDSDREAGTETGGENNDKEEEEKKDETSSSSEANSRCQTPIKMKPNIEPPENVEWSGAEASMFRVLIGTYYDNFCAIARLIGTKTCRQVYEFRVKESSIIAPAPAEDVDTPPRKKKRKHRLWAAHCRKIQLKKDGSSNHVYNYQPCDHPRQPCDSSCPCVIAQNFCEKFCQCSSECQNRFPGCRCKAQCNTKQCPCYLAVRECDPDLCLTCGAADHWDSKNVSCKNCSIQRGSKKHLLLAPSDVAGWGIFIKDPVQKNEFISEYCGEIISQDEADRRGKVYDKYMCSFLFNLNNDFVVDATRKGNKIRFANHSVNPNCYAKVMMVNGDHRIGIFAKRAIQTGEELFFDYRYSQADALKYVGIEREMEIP

[3] = molecular target: Histone-lysine N-methyltransferase SUV39H1 (Homo sapiens) (UniProt O43463); test: Inhibition of human SUV39H1 assessed as methyltransferase activity using Histone H3 as substrate at 10 uM by radioisotope based MT HotSpot assay relative to control; in short: as §1
[4] = molecular target: Histone-lysine N-methyltransferase NSD3 (Homo sapiens) (UniProt Q9BZ95); test: Inhibition of human NSD3 assessed as methyltransferase activity using Nucleosomes as substrate at 10 uM by radioisotope based MT HotSpot assay relative to control; in short: as §1
MDA-MB-468 = test: Anti-proliferative activity against human MDA-MB-468 cells assessed as cell growth inhibition measured after 5 days incubation by CCK-8 assay; format: functional, cell-based; details: MDA-MB-468, 120 h
In short: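 Cells plated at 3,000–10,000 per well and exposed to serial dilutions for 5 days at 37 °C. CCK-8 (1x) was added for 2–4 h, with absorbance read at 450 nm against a 690 nm reference. IC50 was taken from curve fits. Leukemia lines were grown in RPMI-1640, K562 in IMDM and MDA-MB-468 in DMEM, all with 10 % FBS. Values are means ± SD of two biological experiments (three for BT549 and MDA-MB-468).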

[5] = molecular target: T1, von Hippel-Lindau disease tumor suppressor/Histone-lysine N-methyltransferase EZH2; test: PROTAC activity at VHL/EZH2 degradation in hMLLr AML cell line EOL1 cells assessed as protein degradation measured after 24 hrs by Western blot analysis; format: cell-based
In short: (§3)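 Cells were seeded at 0.5–2 million per well and treated for 24 h, or for the stated times at 300 nM in the time course. Lysis was in RIPA with protease inhibitors; ~10 μg protein was run on SDS-PAGE and blotted to PVDF. Detection used fluorescent immunoblotting for EZH2, EED and SUZ12, with β-actin as loading control. Blots are representative of two biological experiments.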

[6] = Toxicity in mouse at 50 mg/kg, ip measured after 4 hrs; format: organism-based; details: in vivo
[7] = molecular target: Histone-lysine N-methyltransferase EHMT2 (Homo sapiens) (UniProt Q96KQ7); test: Inhibition of human G9a assessed as methyltransferase activity using Histone H3 as substrate at 10 uM by radioisotope based MT HotSpot assay relative to control; in short: as §1
[8] = molecular target: N-lysine methyltransferase KMT5A (Homo sapiens) (UniProt Q9NQR1); test: Inhibition of human SET8 assessed as methyltransferase activity using Nucleosomes as substrate at 10 uM by radioisotope based MT HotSpot assay relative to control; in short: as §1
[9] = molecular target: T1, von Hippel-Lindau disease tumor suppressor/Histone-lysine N-methyltransferase EZH2; test: PROTAC activity at VHL/EZH2 degradation in MLLr AML cell line human EOL1 cells assessed as protein degradation at 0.1 uM measured after 24 hrs by Western blot analysis; format: cell-based; in short: as §3
Target sequence in this assay (P40337 whole entry, looked up): as the sequence (P40337 whole entry, looked up) above
Target sequence in this assay (Q15910 whole entry, looked up): as the sequence (Q15910 whole entry, looked up) above

[10] = molecular target: T1, von Hippel-Lindau disease tumor suppressor/Histone-lysine N-methyltransferase EZH2; test: PROTAC activity at VHL/EZH2 degradation in MLLr AML cell line human EOL1 cells assessed as protein degradation at 0.5 uM measured after 24 hrs by Western blot analysis; format: cell-based; in short: as §3
Target sequence in this assay (P40337 whole entry, looked up): as the sequence (P40337 whole entry, looked up) above
Target sequence in this assay (Q15910 whole entry, looked up): as the sequence (Q15910 whole entry, looked up) above

[11] = molecular target: T1, von Hippel-Lindau disease tumor suppressor/Histone-lysine N-methyltransferase EZH2; test: PROTAC activity at VHL/EZH2 degradation in MLLr AML cell line human EOL1 cells assessed as protein degradation at 0.5 uM measured after 24 hrs in presence of 0.05 uM MLN4924 by Western blot analysis; format: cell-based; in short: as §2
Target sequence in this assay (P40337 whole entry, looked up): as the sequence (P40337 whole entry, looked up) above
Target sequence in this assay (Q15910 whole entry, looked up): as the sequence (Q15910 whole entry, looked up) above

[12] = molecular target: Histone-lysine N-methyltransferase, H3 lysine-79 specific (Homo sapiens) (UniProt Q8TEK3); test: Inhibition of human DOT1L assessed as methyltransferase at 10 uM by radioisotope based MT HotSpot assay relative to control; in short: as §1
[13] = molecular target: Protein arginine N-methyltransferase 3 (Homo sapiens) (UniProt O60678); test: Inhibition of human PRMT3 assessed as methyltransferase activity using Histone H3 as substrate at 10 uM by radioisotope based MT HotSpot assay relative to control; in short: as §1
[14] = molecular target: T1, von Hippel-Lindau disease tumor suppressor/Histone-lysine N-methyltransferase EZH2; test: PROTAC activity at VHL/EZH2 degradation in human MV4-11 cells assessed as protein degradation at 0.03 to 0.3 microM measured after 24 hrs by Western blot analysis; format: cell-based; details: dose 0.03-0.3 µM; in short: as §3
Target sequence in this assay (P40337 whole entry, looked up): as the sequence (P40337 whole entry, looked up) above
Target sequence in this assay (Q15910 whole entry, looked up): as the sequence (Q15910 whole entry, looked up) above

[15] = molecular target: Protein arginine N-methyltransferase 7 (Homo sapiens) (UniProt Q9NVM4); test: Inhibition of human PRMT7 assessed as methyltransferase activity using GST-GAR as substrate at 10 uM by radioisotope based MT HotSpot assay relative to control; in short: as §1
[16] = molecular target: Histone-arginine methyltransferase CARM1 (Homo sapiens) (UniProt Q86X55); test: Inhibition of human PRMT4 assessed as methyltransferase activity using Histone H3 as substrate at 10 uM by radioisotope based MT HotSpot assay relative to control; in short: as §1
[17] = molecular target: T1, von Hippel-Lindau disease tumor suppressor/Histone-lysine N-methyltransferase EZH2; test: PROTAC activity at VHL/EZH2 degradation in hMLLr AML cell line EOL1 cells assessed as protein degradation at 1 uM measured after 24 hrs by Western blot analysis; format: cell-based; in short: as §3
Target sequence in this assay (P40337 whole entry, looked up): as the sequence (P40337 whole entry, looked up) above
Target sequence in this assay (Q15910 whole entry, looked up): as the sequence (Q15910 whole entry, looked up) above

[18] = molecular target: T1, von Hippel-Lindau disease tumor suppressor/Histone-lysine N-methyltransferase EZH2; test: PROTAC activity at VHL/EZH2 degradation in human MDA-MB-468 cells assessed as protein degradation at 0.1 to 3 uM measured after 48 hrs by Western blot analysis; format: cell-based; details: dose 0.1-3 µM
In short: (§4)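 BT549 (RPMI-1640) and MDA-MB-468 (DMEM) cells were treated for 48 h. RIPA lysates (~10 μg) were immunoblotted for EZH2 with β-actin as loading control. Blots are representative of three biological experiments.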

[19] = molecular target: Histone-lysine N-methyltransferase NSD2 (Homo sapiens) (UniProt O96028); test: Inhibition of human NSD2 assessed as methyltransferase activity using Nucleosomes as substrate at 10 uM by radioisotope based MT HotSpot assay relative to control; in short: as §1
[20] = molecular target: T1, von Hippel-Lindau disease tumor suppressor/Histone-lysine N-methyltransferase EZH2; test: PROTAC activity at VHL/EZH2 degradation in human BT-549 cells assessed as protein degradation at 0.1 to 3 uM measured after 48 hrs by Western blot analysis; format: cell-based; details: dose 0.1-3 µM; in short: as §4
BT-549 = test: Anti-proliferative activity against human BT-549 cells spheroid TNBC model assessed as decrease in cell viability at 2.5 to 20 uM by Cell Titer Glo 3D assay; format: functional, cell-based; details: dose 2.5-20 µM
In short: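 BT549 cells were coated with nanoshuttle (1 μL per 2000 cells, 24 h) and magnetically levitated in low-adhesion plates. They were grown 7 days at 37 °C until a single solid spheroid formed, then treated 5 d with compound or DMSO. Spheroid area was measured from images, and viability by CellTiter-Glo 3D. Data are means ± SD of three biological experiments, analysed by one-way ANOVA.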

Histone-lysine N-methyltransferase NSD3 (Homo sapiens), sequence (Q9BZ95 whole entry): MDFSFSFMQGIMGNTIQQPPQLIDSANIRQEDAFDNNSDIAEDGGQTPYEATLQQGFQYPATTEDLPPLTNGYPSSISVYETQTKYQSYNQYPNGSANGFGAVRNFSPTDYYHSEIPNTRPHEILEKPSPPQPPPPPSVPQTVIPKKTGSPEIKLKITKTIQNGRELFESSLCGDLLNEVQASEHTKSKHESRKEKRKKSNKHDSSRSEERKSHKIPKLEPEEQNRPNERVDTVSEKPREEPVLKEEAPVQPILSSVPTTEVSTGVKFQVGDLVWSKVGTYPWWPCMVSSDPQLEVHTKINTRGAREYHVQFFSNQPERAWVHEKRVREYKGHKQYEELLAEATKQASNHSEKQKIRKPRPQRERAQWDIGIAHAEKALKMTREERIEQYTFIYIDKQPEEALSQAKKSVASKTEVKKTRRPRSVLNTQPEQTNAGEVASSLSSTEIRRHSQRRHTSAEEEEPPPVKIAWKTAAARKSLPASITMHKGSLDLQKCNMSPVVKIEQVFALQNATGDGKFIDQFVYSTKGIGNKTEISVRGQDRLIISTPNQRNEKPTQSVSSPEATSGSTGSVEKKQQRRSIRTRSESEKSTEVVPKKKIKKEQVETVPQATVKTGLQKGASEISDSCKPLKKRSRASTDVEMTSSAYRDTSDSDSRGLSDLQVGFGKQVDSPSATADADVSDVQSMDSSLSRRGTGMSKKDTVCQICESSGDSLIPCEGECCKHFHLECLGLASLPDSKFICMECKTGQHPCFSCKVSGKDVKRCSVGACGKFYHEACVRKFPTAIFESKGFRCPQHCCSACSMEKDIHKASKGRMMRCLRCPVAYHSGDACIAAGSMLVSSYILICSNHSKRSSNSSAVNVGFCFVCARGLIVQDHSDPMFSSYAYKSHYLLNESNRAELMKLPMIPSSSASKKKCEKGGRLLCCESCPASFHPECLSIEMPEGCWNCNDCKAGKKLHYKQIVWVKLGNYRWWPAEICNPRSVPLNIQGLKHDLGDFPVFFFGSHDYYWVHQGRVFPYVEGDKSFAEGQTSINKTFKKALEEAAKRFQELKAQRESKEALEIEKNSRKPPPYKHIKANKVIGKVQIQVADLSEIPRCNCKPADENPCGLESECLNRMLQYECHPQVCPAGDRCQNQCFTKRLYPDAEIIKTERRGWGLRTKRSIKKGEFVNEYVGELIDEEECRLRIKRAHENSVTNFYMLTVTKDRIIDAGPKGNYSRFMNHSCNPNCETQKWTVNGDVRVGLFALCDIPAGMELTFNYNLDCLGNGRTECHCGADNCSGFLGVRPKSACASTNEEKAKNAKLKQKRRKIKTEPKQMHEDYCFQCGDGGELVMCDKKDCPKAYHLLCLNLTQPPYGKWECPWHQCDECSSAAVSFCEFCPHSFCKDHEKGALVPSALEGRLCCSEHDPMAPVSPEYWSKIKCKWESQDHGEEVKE
Histone-lysine N-methyltransferase NSD2 (Homo sapiens), sequence (O96028 whole entry): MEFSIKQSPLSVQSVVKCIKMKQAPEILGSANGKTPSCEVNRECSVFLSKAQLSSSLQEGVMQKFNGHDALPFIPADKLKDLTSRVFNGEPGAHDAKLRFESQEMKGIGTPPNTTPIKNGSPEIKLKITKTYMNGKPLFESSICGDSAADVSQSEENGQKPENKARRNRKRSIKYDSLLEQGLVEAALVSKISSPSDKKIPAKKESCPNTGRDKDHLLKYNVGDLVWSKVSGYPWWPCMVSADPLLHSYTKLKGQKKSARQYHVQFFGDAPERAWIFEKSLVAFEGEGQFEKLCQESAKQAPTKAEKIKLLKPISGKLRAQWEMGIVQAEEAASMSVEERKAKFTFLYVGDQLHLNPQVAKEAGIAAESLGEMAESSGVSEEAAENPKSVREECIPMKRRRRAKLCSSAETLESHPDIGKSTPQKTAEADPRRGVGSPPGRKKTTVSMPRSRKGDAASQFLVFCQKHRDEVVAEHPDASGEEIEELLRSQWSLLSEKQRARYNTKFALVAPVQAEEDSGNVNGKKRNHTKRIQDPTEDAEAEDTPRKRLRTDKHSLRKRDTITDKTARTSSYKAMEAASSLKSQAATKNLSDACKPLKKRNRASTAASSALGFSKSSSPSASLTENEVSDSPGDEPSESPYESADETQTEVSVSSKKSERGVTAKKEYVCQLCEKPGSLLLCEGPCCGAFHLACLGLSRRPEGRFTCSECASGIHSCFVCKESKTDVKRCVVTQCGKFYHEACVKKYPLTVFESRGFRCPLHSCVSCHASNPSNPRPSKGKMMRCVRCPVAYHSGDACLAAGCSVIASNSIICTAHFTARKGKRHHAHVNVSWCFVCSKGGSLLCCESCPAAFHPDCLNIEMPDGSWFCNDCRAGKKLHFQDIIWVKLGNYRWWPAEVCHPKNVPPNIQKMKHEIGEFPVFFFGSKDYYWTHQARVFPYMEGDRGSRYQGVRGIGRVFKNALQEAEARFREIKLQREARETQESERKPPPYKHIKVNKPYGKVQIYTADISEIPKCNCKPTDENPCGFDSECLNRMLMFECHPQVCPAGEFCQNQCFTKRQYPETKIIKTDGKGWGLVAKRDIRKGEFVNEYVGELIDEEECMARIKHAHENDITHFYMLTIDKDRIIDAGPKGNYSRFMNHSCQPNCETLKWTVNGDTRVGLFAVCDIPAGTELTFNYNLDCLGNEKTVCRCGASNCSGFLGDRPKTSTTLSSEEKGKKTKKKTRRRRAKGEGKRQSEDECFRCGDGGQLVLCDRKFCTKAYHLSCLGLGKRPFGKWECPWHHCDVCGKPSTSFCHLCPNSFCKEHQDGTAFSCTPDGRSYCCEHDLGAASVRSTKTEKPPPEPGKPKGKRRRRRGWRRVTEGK
Histone-arginine methyltransferase CARM1 (Homo sapiens), sequence (Q86X55 whole entry): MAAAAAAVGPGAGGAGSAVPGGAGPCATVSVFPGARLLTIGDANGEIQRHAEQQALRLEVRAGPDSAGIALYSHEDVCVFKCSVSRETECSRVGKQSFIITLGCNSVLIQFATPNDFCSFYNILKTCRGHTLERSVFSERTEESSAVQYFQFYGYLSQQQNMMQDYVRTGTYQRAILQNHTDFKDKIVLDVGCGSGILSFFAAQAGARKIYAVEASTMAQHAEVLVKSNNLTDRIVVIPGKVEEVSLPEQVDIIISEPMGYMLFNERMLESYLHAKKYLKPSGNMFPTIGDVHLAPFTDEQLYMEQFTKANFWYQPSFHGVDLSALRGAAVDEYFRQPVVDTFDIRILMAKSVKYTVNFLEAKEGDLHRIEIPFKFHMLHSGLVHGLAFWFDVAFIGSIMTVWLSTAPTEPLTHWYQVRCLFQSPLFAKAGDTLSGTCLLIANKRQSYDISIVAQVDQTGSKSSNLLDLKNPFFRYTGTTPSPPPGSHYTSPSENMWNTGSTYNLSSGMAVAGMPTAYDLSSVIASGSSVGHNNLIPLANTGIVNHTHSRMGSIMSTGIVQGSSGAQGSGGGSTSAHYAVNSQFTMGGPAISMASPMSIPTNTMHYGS

In the case of `CCN(c1cc(-c2ccc(CN3CCN(CCC(=O)NCCCCCCCCCCC(=O)N[C@H](C(=O)N4C[C@H](O)C[C@H]4C(=O)NCc4ccc(-c5scnc5C)cc4)C(C)(C)C)CC3)cc2)cc(C(=O)NCc2c(C)cc(C)[nH]c2=O)c1C)C1CCOCC1`, the inhibition [1] was “Active”, the Activity [2] was “inactive” and the inhibition [3] was < 50%. The inhibition [4] was < 50%, the pIC50 (MDA-MB-468) was 6.35 and the DC50 [5] was 34.4 nM. For the same molecule, the Activity [6] was “Non-Toxic”, the inhibition [7] was < 50% and the inhibition [8] was < 50%. For the same molecule, the Activity [9] was 100%, the Activity [10] was “Active” and the Activity [11] was “inactive”. For the same molecule, the inhibition [12] was < 50%, the inhibition [13] was < 50% and the Activity [14] was 100%. For the same molecule, the inhibition [15] was < 50%, the inhibition [16] was < 50% and the Activity [17] was 100%. The Activity [18] was “Active”, the inhibition [19] was < 50% and the Activity [20] was “Active”. The Activity (BT-549) was “Active”.
